Assay results: ChEMBL document CHEMBL1671817, “Synthesis of cationic antimicrobial β(2,2)-amino acid derivatives with potential for oral administration” (J Med Chem, 2011)
Values after ≈ are worked out from the molar mass of the structure shown. Active and inactive are the calls of the source. The rule behind the calls is not given here.

Key:
[1] = system: Staphylococcus epidermidis; test: Antimicrobial activity against methicillin-resistant Staphylococcus epidermidis ATCC 27626; assay type: functional
Summary of the method: (§1)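 MIC screen run at a contract lab. Each compound, as its ditrifluoroacetate salt, tested in duplicate at 200, 100, 50, 35, 15, 10, 5, 2.5, 1 and 0.5 μg/mL. Molar values calculated from the salt form. Gentamicin used as positive control.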

Escherichia coli = test: Antimicrobial activity against Escherichia coli ATCC 25922; assay type: functional
[2] = Therapeutic index, ratio of EC50 for human RBC hemolytic activity to MIC for Escherichia coli ATCC 25922; conditions: human red blood cells (RBC), read-out: TI
Summary of the method: (§2)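 Index taken as hemolytic EC50 divided by MIC for each strain. Hemolysis: human RBCs from heparinized blood, washed with 37 °C PBS, diluted to 10% hematocrit. Cells exposed at 1% v/v final to compound in PBS at 1–1000 μg/mL for 1 h at 37 °C with agitation. Hemoglobin read by supernatant A405 against PBS and 0.1% Triton X-100 controls. MICs in duplicate at 0.5–200 μg/mL.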

[3] = Hemolytic activity against human RBC assessed as hemoglobin release after 1 hr; assay type: ADME, cell-based; conditions: Erythrocyte
Summary of the method: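 Heparinized human blood freed of plasma by centrifugation, washed three times in 37 °C PBS, diluted to 10% hematocrit and added to compound in PBS (1–1000 μg/mL) to 1% v/v erythrocytes. PBS negative, 0.1% v/v Triton X-100 positive control.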

[4] = Therapeutic index, ratio of EC50 for human RBC hemolytic activity to MIC for Staphylococcus aureus ATCC 25923; conditions: human red blood cells (RBC), read-out: TI; summary of the method: as §2
Staphylococcus aureus [5] = test: Antimicrobial activity against Staphylococcus aureus ATCC 25923; assay type: functional
[6] = Therapeutic index, ratio of EC50 for human RBC hemolytic activity to MIC for methicillin-resistant Staphylococcus epidermidis ATCC 27626; conditions: human red blood cells (RBC), read-out: TI; summary of the method: as §2
Staphylococcus aureus [7] = test: Antimicrobial activity against methicillin-resistant Staphylococcus aureus ATCC 33591; assay type: functional; summary of the method: as §1
[8] = Therapeutic index, ratio of EC50 for human RBC hemolytic activity to MIC for methicillin-resistant Staphylococcus aureus ATCC 33591; conditions: human red blood cells (RBC), read-out: TI; summary of the method: as §2
[9] = Permeability of the compound across phospholipid vesicle based barrier model at pH 7.4; assay type: ADME
Summary of the method: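 Passive diffusion through phospholipid vesicle-based barriers (egg lipid extract, ~82% phosphatidylcholine) on filter inserts at room temperature. Donor in phosphate buffer pH 7.4, or pH 5.5 for a poorly soluble compound; acceptor always pH 7.4. Inserts moved to fresh acceptor wells; UV 230 nm at 1, 2, 3, 3.5, 4, 4.5, 5 h; barrier resistance checked afterwards.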

Pseudomonas aeruginosa = test: Antimicrobial activity against Pseudomonas aeruginosa ATCC 27853; assay type: functional
[10] = Therapeutic index, ratio of EC50 for human RBC hemolytic activity to MIC for Pseudomonas aeruginosa ATCC 27853; conditions: human red blood cells (RBC), read-out: TI; summary of the method: as §2
Staphylococcus aureus [11] = test: Antimicrobial activity against Staphylococcus aureus assessed as cell wall mesosome structure and septum of bacteria at 234 uM after 2 hrs by transmission electron microscopy; assay type: functional, organism-based
Staphylococcus aureus [12] = test: Antimicrobial activity against Staphylococcus aureus assessed as cell wall mesosome structure and septum of bacteria at 117 uM after 3 hrs by transmission electron microscopy; assay type: functional, organism-based

SMILES	MIC [1]	MIC (Escherichia coli)	selectivity ratio [2]	EC50 [3]	selectivity ratio [4]	MIC (Staphylococcus aureus [5])	selectivity ratio [6]	MIC (Staphylococcus aureus [7])	selectivity ratio [8]	permeability [9]	MIC (Pseudomonas aeruginosa)	selectivity ratio [10]	Activity (Staphylococcus aureus [11])	Activity (Staphylococcus aureus [12])
CN(C)CCNC(=O)C(CN)(Cc1ccc(C(F)(F)F)cc1)Cc1ccc(C(F)(F)F)cc1.O=C(O)C(F)(F)F.O=C(O)C(F)(F)F	21 µM	50 µM	9.4	468 µM	33	14 µM	22	7.1 µM	66	–	–	–	–	–
CN(C)CCN1CCN(C(=O)C(CN)(Cc2ccc3ccccc3c2)Cc2ccc3ccccc3c2)CC1.O=C(O)C(F)(F)F.O=C(O)C(F)(F)F	14 µM	48 µM	8.5	409 µM	20	20 µM	29	3.4 µM	120	permeable	–	–	–	–
CN1CCN(C(=O)C(CN)(Cc2ccc3ccccc3c2)Cc2ccc3ccccc3c2)CC1.O=C(O)C(F)(F)F.O=C(O)C(F)(F)F	15 µM	22 µM	14	303 µM	20	15 µM	20	7.4 µM	41	permeable	–	–	–	–
CN1CCN(C(=O)C(CN)(CCCc2ccccc2)CCCc2ccccc2)CC1	315 µM (≈ 128 µg/mL)	315 µM (≈ 128 µg/mL)	–	–	–	315 µM (≈ 128 µg/mL)	–	315 µM (≈ 128 µg/mL)	–	–	–	–	–	–
NCCNC(=O)C(CN)(CCCc1ccccc1)CCCc1ccccc1.O=C(O)C(F)(F)F.O=C(O)C(F)(F)F	25 µM	336 µM	4.1	1380 µM	19	71 µM	55	59 µM	23	–	–	–	–	–
CN(C)CCN1CCN(C(=O)C(CN)(Cc2ccc(C(C)(C)C)cc2)Cc2ccc(C(C)(C)C)cc2)CC1.O=C(O)C(F)(F)F.O=C(O)C(F)(F)F	13 µM	13 µM	26	337 µM	26	13 µM	26	13 µM	26	–	255 µM	1.3	–	–
CN(C)CCN1CCN(C(=O)C(CN)(CCCc2ccccc2)CCCc2ccccc2)CC1	72 µM (≈ 33.5 µg/mL)	289 µM (≈ 134 µg/mL)	–	–	–	289 µM (≈ 134 µg/mL)	–	72 µM (≈ 33.5 µg/mL)	–	–	–	–	–	–
NCCNC(=O)C(CN)(Cc1ccc(C(F)(F)F)cc1)Cc1ccc(C(F)(F)F)cc1.O=C(O)C(F)(F)F.O=C(O)C(F)(F)F	15 µM	52 µM	8	425 µM	28	15 µM	28	7.4 µM	57	–	–	–	–	–
CN(C)CCNC(=O)C(CN)(Cc1ccc2ccccc2c1)Cc1ccc2ccccc2c1.O=C(O)C(F)(F)F.O=C(O)C(F)(F)F	7.5 µM	23 µM	5.1	117 µM	16	7.5 µM	16	7.5 µM	16	permeable	300 µM	0.4	–	–
CN(C)CCNC(=O)C(CN)(Cc1ccc(C(C)(C)C)cc1)Cc1ccc(C(C)(C)C)cc1.O=C(O)C(F)(F)F.O=C(O)C(F)(F)F	3.7 µM	7.4 µM	37	274 µM	37	7.4 µM	74	7.4 µM	37	–	74 µM	3.7	–	–
CN1CCN(C(=O)C(CN)(Cc2ccc(C(C)(C)C)cc2)Cc2ccc(C(C)(C)C)cc2)CC1.O=C(O)C(F)(F)F.O=C(O)C(F)(F)F	7.2 µM	15 µM	23	348 µM	23	15 µM	48	15 µM	23	–	289 µM	1.2	–	–
NCCNC(=O)C(CN)(Cc1ccc2ccccc2c1)Cc1ccc2ccccc2c1.O=C(O)C(F)(F)F.O=C(O)C(F)(F)F	3.9 µM	24 µM	19	457 µM	117	3.9 µM	117	7.8 µM	59	–	55 µM	8.3	Active	Active
CC(C)(C)c1ccc(CC(CN)(Cc2ccc(C(C)(C)C)cc2)C(=O)NCCN)cc1.O=C(O)C(F)(F)F.O=C(O)C(F)(F)F	3.8 µM	7.7 µM	2.3	18 µM	4.7	3.8 µM	4.7	3.8 µM	4.7	–	23 µM	0.8	–	–
CN1CCN(C(=O)C(CN)(Cc2ccc(C(F)(F)F)cc2)Cc2ccc(C(F)(F)F)cc2)CC1.O=C(O)C(F)(F)F.O=C(O)C(F)(F)F	70 µM	70 µM	7.5	525 µM	11	49 µM	7.5	14 µM	38	–	–	–	–	–
CN(C)CCN1CCN(C(=O)C(CN)(Cc2ccc(C(F)(F)F)cc2)Cc2ccc(C(F)(F)F)cc2)CC1.O=C(O)C(F)(F)F.O=C(O)C(F)(F)F	65 µM	129 µM	8.6	1120 µM	25	45 µM	17	6.5 µM	172	–	–	–	–	–
CN(C)CCNC(=O)C(CN)(CCCc1ccccc1)CCCc1ccccc1.O=C(O)C(F)(F)F.O=C(O)C(F)(F)F	56 µM	160 µM	3.2	507 µM	9.1	56 µM	9.1	56 µM	9.1	–	–	–	–	–
